Xi reactivation – activators of inactive X chromosome reactivation, primary screen, imaging, XiGFP fibroblasts, GFP high-content imaging, set 2; 0.055% of 360,000 active; XiGFP mouse fibroblasts, % GFP-positive cells imaging, 3 d; cells co-treated with 5-aza-dC sensitizer; scaled so ellipticine positive control = 100%; activation, % at 7.58 µM; AID 743238, 2013;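 active means mean normalized replicate activation at least 10% and every replicate at or above 10%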;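 further: 0% = median of on-plate neutral control wells and 100% = ellipticine 6 µM median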
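material = 68-5-11 XiGFP fibroblast line | medium = DMEM plus 5-aza-dC sensitizer | schedule = 3 days compound exposure | benchmarks = positive control ellipticine, 6 µM final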
E-selectin induc – E-selectin induction in HUVECs, primary screen, imaging, HUVEC, immunofluorescence imaging, single point; normalized: neutral wells 0, TNF-alpha wells 100; P16581; activation, % at 7.58 µM; 0.37% of 260,000 active;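 active means mean E-selectin-positive cell signal at least 10% of the positive control, reached in at least 60% of replicates, without over 20% cell loss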
Target sequence (P16581 whole entry, looked up): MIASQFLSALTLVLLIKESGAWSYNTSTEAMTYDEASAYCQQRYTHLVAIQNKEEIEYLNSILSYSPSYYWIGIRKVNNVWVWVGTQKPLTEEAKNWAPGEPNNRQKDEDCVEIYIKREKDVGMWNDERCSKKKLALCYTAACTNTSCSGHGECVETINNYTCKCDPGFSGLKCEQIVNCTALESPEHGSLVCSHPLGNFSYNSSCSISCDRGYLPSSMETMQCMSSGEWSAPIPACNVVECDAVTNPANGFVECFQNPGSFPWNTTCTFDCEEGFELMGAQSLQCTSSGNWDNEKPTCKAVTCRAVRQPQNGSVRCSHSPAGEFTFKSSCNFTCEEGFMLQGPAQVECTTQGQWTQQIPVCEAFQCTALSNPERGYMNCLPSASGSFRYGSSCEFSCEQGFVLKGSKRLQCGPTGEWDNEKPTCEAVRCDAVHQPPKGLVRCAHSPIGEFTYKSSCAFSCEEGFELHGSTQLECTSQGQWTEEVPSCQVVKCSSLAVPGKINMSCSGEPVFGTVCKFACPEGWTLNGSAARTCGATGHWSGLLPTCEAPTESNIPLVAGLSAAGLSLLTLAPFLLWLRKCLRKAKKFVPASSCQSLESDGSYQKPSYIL
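Assay system: HUVEC, human umbilical vein endothelial cells / Amount: 3,000 HUVEC/well / Controls: TNF-alpha positive control, DMSO neutral control / Compound dosing: single concentration / Medium: EGM-2 over gelatin coat / Evaluation: percent E-selectin-positive cells / Signal: immunofluorescence imaging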
F508del corr – F508del CFTR correction, initial screen, CFBE line, single point; CFBE cells, YFP halide quenching; stimulated with forskolin plus potentiator P3; % fluorescence drop versus neutral controls; activity (quench increase), % at 7.58 µM; 0.36% of 350,000 active; AID 720511, 2013;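 active means mean added fluorescence quench of at least 8% versus neutral control, with both replicates also reaching 8%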;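 further: cells transiently co-express mutant CFTR-F508del with the halide-sensitive YFP; corrector assay measuring rescue of mutant channel to the surface after 24 h compound exposure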
Numbers without * were called inactive; ! = repeats disagree. A selection: hits, their analogues and other compounds. The true share with any hit is near 0.61%.

CC=Cc1ccc2n(c1=O)C[C@@H]1[C@@H](CO)[C@H](C(=O)OC)[C@H]2N1CC1CCCC1 (mixture of isomers) was read as Xi reactivation 1, E-selectin induc 0 and F508del corr -2.
For COc1ccc(OC(=O)N(C)C[C@H]2OCc3ccccc3-c3c(n(C)c4ccccc34)C(=O)N([C@H](C)CO)C[C@@H]2C)cc1 the results were Xi reactivation 0, E-selectin induc 0 and F508del corr -1.
`CCCNC(=O)[C@@H]1[C@@H](CO)[C@@H]2Cn3c(cccc3=O)[C@@H]2N1CC` gave Xi reactivation 0, E-selectin induc 0 and F508del corr -1.
`O=C(O)[C@@H]1[C@@H](CO)[C@@H]2Cn3c(ccc(-c4ccncc4)c3=O)[C@H]1N2C(=O)C1CCC1` gave Xi reactivation 0, E-selectin induc 0 and F508del corr 0.
Screening O=[N+]([O-])c1ccc(N2CCOCC2)c2c1no[n+]2[O-] returned Xi reactivation 2, E-selectin induc 0 and F508del corr 12*.
`CC(C)NC(=O)N1C[C@@H]2C(c3ccccc3)[C@H](C1)N2C` (stereo partly specified) gave Xi reactivation 0.
For CC1(C)OC(c2ccccc2)=C/C(=C/C=C2C(=O)NC(=S)NC2=O)O1 the results were Xi reactivation 0, E-selectin induc 533* and F508del corr 17*.
CCOC(=O)c1c(C)n(Cc2ccc(F)cc2)c2ccc(O)cc12 was read as Xi reactivation 0 and F508del corr 3.
For C[C@H]1O[C@@H](OC2CC[C@]3(C=O)[C@H]4CC[C@]5(C)[C@@H](C6=CC(=O)OC6)CC[C@]5(O)[C@@H]4CC[C@]3(O)C2)CC2OC(C)(C)OC21 (stereo partly specified) the results were Xi reactivation 0 and F508del corr 8.6*.
Screening c1ccc(-c2cc(-c3ccccc3)[n+](-c3ccccc3)c(-c3ccccc3)c2)cc1 returned Xi reactivation 1, E-selectin induc -3 and F508del corr 1.
For Cc1ccc(OC(F)F)c(N2C(=O)C3C4CCC(O4)C3C2=O)c1 (stereo unspecified) the results were Xi reactivation 0, E-selectin induc 35* and F508del corr 3.
Screening C[C@@H](N)Cc1cnc[nH]1 returned Xi reactivation 0, E-selectin induc 0 and F508del corr 11*.
Screening O=C(Cc1ccccn1)N1CCCCN2[C@@H](CO)[C@@H](c3ccc(-c4ccccc4)cc3)[C@@H]2C1 returned Xi reactivation 0, E-selectin induc 0 and F508del corr 0.
Screening C=CCN1[C@@H]2CN(C(C)=O)C[C@H]1C2c1ccc(Br)cc1 (stereo partly specified) returned Xi reactivation 0.
`Nc1ccc2ccc3cccc[n+]3c2c1` gave Xi reactivation 0 and F508del corr 15*.
Screening N#Cc1cccc(-c2ccc([C@H]3[C@@H](CO)N4CCCCN(C(=O)Cc5ccccc5)C[C@H]34)cc2)c1 returned Xi reactivation 0, E-selectin induc -1 and F508del corr 4.
For C[n+]1c(-c2ccccc2)c2cc(N)ccc2c2ccc(N)cc21 the results were Xi reactivation 19*, E-selectin induc 9 and F508del corr 4.
Screening CC12CCC3C(CCC4(O)CC(O)CCC34C=O)C1(O)CCC2C1=CC(=O)OC1 (stereo unspecified) returned Xi reactivation 0, E-selectin induc 0 and F508del corr -2.
For CS(=O)(=O)N1CC2NC(C1)C2c1ccc(Br)cc1 (stereo unspecified) the results were Xi reactivation 0.
Screening c1ccc2nc(N3CCNCC3)ccc2c1 returned Xi reactivation 0, E-selectin induc 70*! and F508del corr 9.8*!.
Screening O=C(C1CC1)N1C[C@@H]2N[C@H](C1)[C@@H]2c1ccc(-c2ccncc2)cc1 returned Xi reactivation 0, E-selectin induc 0 and F508del corr -4.
For C=COCCn1c(C)c(C(C)=O)c2cc(O)ccc21 the results were Xi reactivation 0, E-selectin induc 56* and F508del corr -2.
`CN(C)c1ccc(-[n+]2c(-c3ccccc3)cc(-c3ccccc3)cc2-c2ccccc2)cc1` gave Xi reactivation 0 and F508del corr 8.3*.
CN1/C(=C\C=C2C(=O)NC(=S)NC2=O)C(C)(C)c2ccccc21 was read as Xi reactivation 0 and F508del corr 1.
`O=[N+]([O-])c1ccc(N2CCOCC2)c2cccnc12` gave Xi reactivation 0, E-selectin induc 2 and F508del corr 8.
`Cc1cccc(-n2c(O)c(/C=C3/C(c4ccccc4)=Nc4ccccc43)c(=O)[nH]c2=O)c1` gave Xi reactivation 0 and F508del corr 12*.
`CC(C)NC(=O)N1C[C@@H]2C(c3ccc(Br)cc3)[C@H](C1)N2C` (stereo partly specified) gave Xi reactivation 0.
Screening CC(=O)N1C[C@@H]2C(c3ccccc3)[C@H](C1)N2CC1CC1 (stereo partly specified) returned Xi reactivation 0.
O=c1[nH]c(=O)n(-c2cccc3ccccc23)c(O)c1/C=N/N1CCCCC1c1cccnc1 (stereo unspecified) was read as Xi reactivation 0, E-selectin induc 0 and F508del corr 8.0*.
Screening c1ccc2c(N3CCNCC3)cccc2c1 returned Xi reactivation 0, E-selectin induc 0 and F508del corr 3.
`O=c1[nH]c(=O)n(C2CCCCC2)c(O)c1/C=N/N1CCCCC1c1cccnc1` (stereo unspecified) gave Xi reactivation 0, E-selectin induc 2 and F508del corr 0.
For COC(=O)[C@@H]1[C@@H](CO)[C@@H]2Cn3c(ccc(C4=CCCCC4)c3=O)[C@H]1N2CC1CCCCC1 the results were Xi reactivation 0, E-selectin induc -1 and F508del corr 1.
Screening C=CCN1[C@@H]2CN(CC(F)(F)F)C[C@H]1C2c1ccc(Br)cc1 (stereo partly specified) returned Xi reactivation 0.
CN1[C@@H]2CN(S(C)(=O)=O)C[C@H]1C2c1ccc(Br)cc1 (stereo partly specified) was read as Xi reactivation 0.
`O=C(O)Cc1cnc[nH]1` gave Xi reactivation 0, E-selectin induc 0 and F508del corr -1.
Screening CS(=O)(=O)N1C[C@@H]2C(c3ccccc3)[C@H](C1)N2CC1CC1 (stereo partly specified) returned Xi reactivation 0.
`CC[C@H]1C=C(C(=O)N[C@@]2(C(=O)O)C[C@H]2CC)[C@H]2CCC(=O)[C@H]2C1` gave F508del corr -1.
Cc1ccccc1-n1c(O)c(/C=C2/C(c3ccccc3)=Nc3ccccc32)c(=O)[nH]c1=O was read as Xi reactivation 0 and E-selectin induc 0.
